Here are results for five molecules from ChEMBL document CHEMBL1150589, “New sesquiterpenoids from the root of Guatteria multivenia” (J Nat Prod, 2002).

The term IC50 denotes the point on the concentration scale where inhibition reaches its midpoint. The MIC is the lowest concentration found to suppress growth. A lower MIC goes with inhibition by little substance.

Experiment [1] deals with Cryptococcus neoformans. The experiment can be described thus: Antimicrobial activity against Cryptococcus neoformans. The format is functional, organism-based. The method in brief: (§1)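 Antimicrobial assay run per an earlier method. Both IC50 and MIC were reported in µg/mL. Amphotericin B was the positive control for C. albicans and C. neoformans.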
The test system of experiment [2] is Candida albicans. The experiment can be described thus: Antimicrobial activity against Candida albicans. The format is functional, organism-based. The gist of the method: as §1
Experiment [3] is described as follows: Inhibition of Candida albicans secreted aspartic protease. The method in brief:
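SAP inhibition assay run per an earlier method, with IC50 reported in µg/mL. Pepstatin A was the positive control.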

The test system of experiment [4] is Staphylococcus aureus. The experiment can be described thus: Antimicrobial activity against methicillin-resistant Staphylococcus aureus. The format is functional, organism-based.
In experiment [5] the test system is Staphylococcus aureus. Kind of experiment: Antimicrobial activity against Staphylococcus aureus. Format: functional, organism-based. The gist of the method: as §1

In brackets after ≈: the same amount, converted by molar mass.

As for `C[C@@H]1[C@H](O)[C@@H](C)/C=C/C=C/C=C/C=C/C=C/C=C/C=C/[C@H](O[C@@H]2O[C@H](C)[C@@H](O)[C@H](N)[C@@H]2O)C[C@@H]2O[C@](O)(C[C@@H](O)C[C@@H](O)[C@H](O)CC[C@@H](O)C[C@@H](O)CC(=O)O[C@H]1C)C[C@H](O)[C@H]2C(=O)O` [AMPHOTERICIN B], in experiment [1], the IC50 amounted to 0.3 µg/mL (≈ 0.325 µM) and 0.63 µg/mL (≈ 0.682 µM) was the least that counted as inhibitory (MIC). In experiment [2], half-maximal inhibition (IC50) was put at 0.06 µg/mL (≈ 0.0649 µM).
With `COc1ccc2c(c1)C(=O)c1nccc3cc4c(c-2c13)OCO4` [ATHEROSPERMIDINE], in experiment [3], the IC50 worked out at 45 µg/mL (≈ 147 µM).
`O=C(O)c1cn(C2CC2)c2cc(N3CCNCC3)c(F)cc2c1=O` [CIPROFLOXACIN]: in experiment [4], the MIC was found to be 3.13 µg/mL (≈ 9.45 µM). Also, in experiment [5], the 50% inhibitory concentration (IC50) amounted to 0.07 µg/mL (≈ 0.211 µM) and the MIC was 0.39 µg/mL (≈ 1.18 µM).
As to `O=C1c2ccccc2-c2c3c(cc4ccnc1c24)OCO3` [LIRIODENINE], the IC50 turned out to be 2 µg/mL (≈ 7.27 µM) in experiment [4], 2 µg/mL (≈ 7.27 µM) in experiment [1], 3.5 µg/mL (≈ 12.7 µM) in experiment [2] and 2 µg/mL (≈ 7.27 µM) in experiment [5]. Besides, the MIC in experiment [4] is 3.13 µg/mL (≈ 11.4 µM); in experiment [1], 12.5 µg/mL (≈ 45.4 µM); in experiment [2] it was 6.25 µg/mL (≈ 22.7 µM); in experiment [5] it was 3.13 µg/mL (≈ 11.4 µM).
Consider `CC(C)CC(=O)N[C@H](C(=O)N[C@H](C(=O)N[C@@H](CC(C)C)[C@@H](O)CC(=O)N[C@@H](C)C(=O)N[C@@H](CC(C)C)[C@@H](O)CC(=O)O)C(C)C)C(C)C` [PEPSTATIN], for which the IC50 in experiment [3] came to 0.006 µg/mL (≈ 0.00875 µM).
